{
  "source": "ChEMBL document CHEMBL1137646",
  "about": "“Intracellular metabolism and persistence of the anti-human immunodeficiency virus activity of 2',3'-didehydro-3'-deoxy-4'-ethynylthymidine, a novel thymidine analog” (Antimicrob Agents Chemother, 2007)",
  "key": {"[1]": {"test_system": "Human immunodeficiency virus 1", "assay": "Antiviral activity against 0.1 MOI HIV1 3B infected in human TZM-b1 cells assessed as inhibition of viral replication at 0.11 uM after 24 hrs by luciferase assay", "type": "functional", "settings": "Human immunodeficiency virus 1, 3B, TZM-b1, 24 h", "in_short": "(§1)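 TZM-bl cells were plated at 0.5 x 10^4 per well in phenol red-free RPMI 1640 and allowed to adhere 15-18 h at 37°C. After a medium change, drug was added with quintuple wells per concentration, and cells were infected at the same time with HIV-1 IIIB at MOI 0.1. After 24 h, cells were lysed and luciferase was read minus the uninfected background. Values are percentage of mean luminescence in drug-free wells.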"}, "[2]": {"test_system": "Human immunodeficiency virus 1", "assay": "Antiviral activity against 0.1 MOI HIV1 3B in 24 hrs pretreated human TZM-b1 cells infected 48 hrs post drug removal assessed as inhibition of viral replication at 0.04 to 0.18 uM measured 24 hrs postinfection by luciferase assay", "type": "functional, organism-based", "in_short": "(§2)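 TZM-bl cells (kept in DMEM) were plated at 0.5 x 10^4 per well in phenol red-free RPMI 1640 and left to adhere 15-18 h at 37°C. They were then exposed to drug for 24 h with quintuple wells per concentration. Medium was changed to remove drug, and cells were infected with HIV-1 IIIB at MOI 0.1 at 0, 24 or 48 h after removal. Luciferase was read 24 h post-infection after subtracting the uninfected background. Inhibition is expressed relative to drug-free control wells.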"}, "[3]": {"test_system": "Human immunodeficiency virus 1", "assay": "Antiviral activity against 0.1 MOI HIV1 3B in 24 hrs pretreated human TZM-b1 cells infected 24 hrs post drug removal assessed as inhibition of viral replication at 0.04 to 0.18 uM measured 24 hrs postinfection by luciferase assay", "type": "functional, organism-based", "in_short": "as §2"}, "[4]": {"assay": "Half life in plasma of HIV1-infected patient administered as single dose", "type": "ADME, cell-free", "settings": "human"}, "[5]": {"test_system": "Human immunodeficiency virus 1", "assay": "Antiviral activity against 0.1 MOI HIV1 3B in 24 hrs pretreated human TZM-b1 cells infected 0 hr post drug removal assessed as inhibition of viral replication at 0.18 uM measured 24 hrs postinfection by luciferase assay", "type": "functional", "settings": "Human immunodeficiency virus 1, 3B", "in_short": "as §2"}, "[6]": {"test_system": "Human immunodeficiency virus 1", "assay": "Antiviral activity against 0.1 MOI HIV1 3B infected in human TZM-b1 cells assessed as inhibition of viral replication at 0.14 uM after 24 hrs by luciferase assay", "type": "functional", "settings": "Human immunodeficiency virus 1, 3B, TZM-b1, 24 h", "in_short": "as §1"}, "[7]": {"test_system": "Human immunodeficiency virus 1", "assay": "Antiviral activity against 0.1 MOI HIV1 3B infected in human TZM-b1 cells assessed as inhibition of viral replication after 24 hrs by luciferase assay", "type": "functional, organism-based", "in_short": "(§3)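 TZM-bl cells in phenol red-free RPMI 1640 were infected with HIV-1 IIIB (MOI 0.1) at the time of adding drug at various concentrations, and drug and virus stayed together for 24 h. Lysate luciferase was measured with uninfected background subtracted, in quintuple wells. Inhibition was the mean signal relative to drug-free infected cells.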"}, "[8]": {"assay": "Half life in plasma of HIV1-infected patient", "type": "ADME, cell-free", "settings": "human"}, "[9]": {"test_system": "Human immunodeficiency virus 1", "assay": "Antiviral activity against 0.1 MOI HIV1 3B infected in human TZM-b1 cells assessed as inhibition of viral replication at 0.18 uM after 24 hrs by luciferase assay", "type": "functional", "settings": "Human immunodeficiency virus 1, 3B, TZM-b1, 24 h", "in_short": "as §1"}, "CCRF-CEM [10]": {"test_system": "CCRF-CEM", "assay": "Drug metabolism in human CEM cells assessed as radioactive stavudine triphosphate accumulation at 2 uM assessed per 10^6 cells", "type": "ADME, cell-based", "settings": "TDE = time-dependent effect", "in_short": "(§4)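 CEM cells (2 x 10^7/ml) in RPMI 1640 with 10% dialyzed FBS were incubated at 37°C with 2 µM [3H]analog (75 mCi/mmol) and harvested at 2, 4, 8, 12, 16 and 24 h. Cells were washed in ice-cold PBS with 20 µM dipyridamole and extracted with 15% TCA. Neutralized extracts were separated on a Partisil SAX column with an H2O to 300 mM potassium phosphate gradient and radiometric detection, reported as pmol/10^6 cells, mean ± SD of three experiments.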"}, "CCRF-CEM [11]": {"test_system": "CCRF-CEM", "assay": "Drug metabolism in human CEM cells assessed as radioactive zidovudine triphosphate accumulation at 2 uM assessed per 10^6 cells", "type": "ADME, cell-based", "settings": "TDE = time-dependent effect", "in_short": "as §4"}, "CCRF-CEM [12]": {"test_system": "CCRF-CEM", "assay": "Drug metabolism in human CEM cells assessed as radioactive stavudine monophosphate accumulation at 2 uM after 12 hrs assessed per 10^6 cells", "type": "ADME, cell-based", "in_short": "as §4"}, "CCRF-CEM [13]": {"test_system": "CCRF-CEM", "assay": "Drug metabolism in human CEM cells assessed as radioactive stavudine monophosphate accumulation at 2 uM assessed per 10^6 cells", "type": "ADME, cell-based", "settings": "TDE = time-dependent effect", "in_short": "as §4"}, "CCRF-CEM [14]": {"test_system": "CCRF-CEM", "assay": "Stability in human CEM cells assessed as intracellular radioactive triphosphate metabolite accumulation at 2 uM incubated for 24 hrs measured after 24 hrs of compound removal assessed per 10^6 cells", "type": "ADME, cell-based", "in_short": "(§5)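 CEM cells were loaded with 2 µM [3H]analog (75 mCi/mmol) for 24 h, washed, and resuspended in drug-free medium. Intracellular metabolites were then measured by SAX-HPLC with radiometric detection at 0, 2, 4, 8, 12 and 24 h after removal. Values are pmol/10^6 cells, mean ± SD of three experiments.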"}, "CCRF-CEM [15]": {"test_system": "CCRF-CEM", "assay": "Drug metabolism in human CEM cells assessed as radioactive 2', 3'-didehydro-3'-deoxy-4'-ethynylthymidine triphosphate accumulation at 2 uM assessed per 10^6 cells", "type": "ADME, cell-based", "settings": "TDE = time-dependent effect", "in_short": "as §4"}, "CCRF-CEM [16]": {"test_system": "CCRF-CEM", "assay": "Drug metabolism in human CEM cells assessed as radioactive stavudine diphosphate accumulation at 2 uM assessed per 10^6 cells", "type": "ADME, cell-based", "settings": "TDE = time-dependent effect", "in_short": "as §4"}, "CCRF-CEM [17]": {"test_system": "CCRF-CEM", "assay": "Drug metabolism in human CEM cells assessed as radioactive zidovudine diphosphate accumulation at 2 uM assessed per 10^6 cells", "type": "ADME, cell-based", "settings": "TDE = time-dependent effect", "in_short": "as §4"}, "CCRF-CEM [18]": {"test_system": "CCRF-CEM", "assay": "Drug metabolism in human CEM cells assessed as radioactive stavudine triphosphate accumulation at 2 uM after 12 hrs assessed per 10^6 cells", "type": "ADME, cell-based", "in_short": "as §4"}, "[19]": {"test_system": "Human immunodeficiency virus 1", "assay": "Antiviral activity against 0.1 MOI HIV1 3B in 24 hrs pretreated human TZM-b1 cells infected 24 hrs post drug removal assessed as inhibition of viral replication at 1 to 6 uM measured 24 hrs postinfection by luciferase assay"}, "CCRF-CEM [20]": {"test_system": "CCRF-CEM", "assay": "Drug metabolism in human CEM cells assessed as radioactive 2', 3'-didehydro-3'-deoxy-4'-ethynylthymidine monophosphate accumulation at 2 uM assessed per 10^6 cells", "type": "ADME, cell-based", "settings": "TDE = time-dependent effect", "in_short": "as §4"}, "CCRF-CEM [21]": {"test_system": "CCRF-CEM", "assay": "Stability in human CEM cells assessed as intracellular radioactive phosphorylated metabolite accumulation at 2 uM incubated for 24 hrs measured after 8 hrs of compound removal assessed per 10^6 cells", "type": "ADME, cell-based", "in_short": "as §5"}, "CCRF-CEM [22]": {"test_system": "CCRF-CEM", "assay": "Drug metabolism in human CEM cells assessed as radioactive 2', 3'-didehydro-3'-deoxy-4'-ethynylthymidine diphosphate accumulation at 2 uM assessed per 10^6 cells", "type": "ADME, cell-based", "settings": "TDE = time-dependent effect", "in_short": "as §4"}, "[23]": {"test_system": "Human immunodeficiency virus 1", "assay": "Antiviral activity against 0.1 MOI HIV1 3B in 24 hrs pretreated human TZM-b1 cells infected 24 hrs post drug removal assessed as inhibition of viral replication at 1 to 6 uM measured 24 hrs postinfection by luciferase assay", "type": "functional, organism-based", "in_short": "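TZM-bl cells were plated in phenol red-free RPMI 1640, allowed to adhere 15–18 h at 37°C, then exposed to a range of drug concentrations for 24 h. Medium was changed to remove extracellular drug, and cells were infected with HIV-1 IIIB (MOI 0.1) at 0, 24 or 48 h after removal. Luciferase was read 24 h post-infection with uninfected-cell background subtracted, in quintuple wells, and expressed relative to no-drug wells.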"}, "[24]": {"test_system": "Human immunodeficiency virus 1", "assay": "Antiviral activity against 0.1 MOI HIV1 3B infected in human TZM-b1 cells assessed as inhibition of viral replication at 2 uM after 24 hrs by luciferase assay", "type": "functional", "settings": "Human immunodeficiency virus 1, 3B, TZM-b1, 24 h", "in_short": "as §3"}, "CCRF-CEM [25]": {"test_system": "CCRF-CEM", "assay": "Drug metabolism in human CEM cells assessed as radioactive zidovudine monophosphate accumulation at 2 uM assessed per 10^6 cells", "type": "ADME, cell-based", "settings": "TDE = time-dependent effect", "in_short": "as §4"}, "[26]": {"test_system": "Human immunodeficiency virus 1", "assay": "Antiviral activity against 0.1 MOI HIV1 3B infected in human TZM-b1 cells assessed as inhibition of viral replication at 6 uM after 24 hrs by luciferase assay", "type": "functional", "settings": "Human immunodeficiency virus 1, 3B, TZM-b1, 24 h", "in_short": "as §3"}, "CCRF-CEM [27]": {"test_system": "CCRF-CEM", "assay": "Drug metabolism in human CEM cells assessed as radioactive stavudine diphosphate accumulation at 2 uM after 12 hrs assessed per 10^6 cells", "type": "ADME, cell-based", "in_short": "as §4"}},
  "note": "Activity calls are given as the source filed them. No cut-off for these calls is given here.",
  "data": [
    {"molecule": "Cc1ccnc2c1NC(=O)c1cccnc1N2C1CC1", "note": "[NEVIRAPINE]", "values": [
      {"measurement": "inhibition at 0.11 µM", "setting": "[1]", "value": 50, "unit": "%"},
      {"measurement": "inhibition", "setting": "[2]", "value": "inactive"},
      {"measurement": "inhibition", "setting": "[3]", "value": "inactive"},
      {"measurement": "half-life", "setting": "[4]", "value": 30, "unit": "h"},
      {"measurement": "inhibition at 0.18 µM", "setting": "[5]", "value": "< 50", "unit": "%"},
      {"measurement": "inhibition at 0.14 µM", "setting": "[6]", "value": 50, "unit": "%"},
      {"measurement": "inhibition", "setting": "[7]", "value": "Dose-dependent effect"},
      {"measurement": "half-life", "setting": "[8]", "value": 30, "unit": "h"},
      {"measurement": "inhibition at 0.18 µM", "setting": "[9]", "value": 50, "unit": "%"}
    ]},
    {"molecule": "Cc1cn([C@H]2C=C[C@@H](CO)O2)c(=O)[nH]c1=O", "note": "[STAVUDINE]", "values": [
      {"measurement": "Activity", "setting": "CCRF-CEM [10]", "value": "tde"},
      {"measurement": "Activity", "setting": "CCRF-CEM [11]", "value": "tde"},
      {"measurement": "Activity", "setting": "CCRF-CEM [12]", "value": 1.2, "unit": "pmol"},
      {"measurement": "Activity", "setting": "CCRF-CEM [13]", "value": "tde"},
      {"measurement": "Stability", "setting": "CCRF-CEM [14]", "value": "Unstable"},
      {"measurement": "Activity", "setting": "CCRF-CEM [15]", "value": "tde"},
      {"measurement": "inhibition", "setting": "[7]", "value": "Dose-dependent effect"},
      {"measurement": "Activity", "setting": "CCRF-CEM [16]", "value": "tde"},
      {"measurement": "Activity", "setting": "CCRF-CEM [17]", "value": "tde"},
      {"measurement": "Activity", "setting": "CCRF-CEM [18]", "value": 1.2, "unit": "pmol"},
      {"measurement": "inhibition", "setting": "[19]", "value": "inactive"},
      {"measurement": "Activity", "setting": "CCRF-CEM [20]", "value": "tde"},
      {"measurement": "Stability", "setting": "CCRF-CEM [21]", "value": 0.2, "unit": "pmol"},
      {"measurement": "Activity", "setting": "CCRF-CEM [22]", "value": "tde"},
      {"measurement": "inhibition", "setting": "[23]", "value": "inactive"},
      {"measurement": "inhibition at 2 µM", "setting": "[24]", "value": 50, "unit": "%"},
      {"measurement": "Activity", "setting": "CCRF-CEM [25]", "value": "tde"},
      {"measurement": "inhibition at 6 µM", "setting": "[26]", "value": 50, "unit": "%"},
      {"measurement": "Activity", "setting": "CCRF-CEM [27]", "value": 1.2, "unit": "pmol"}
    ]}
  ]
}
